The entries come from a sample that favours hits as a whole.
CHOP inhibitor – blocks CHOP induction under ER stress | CHO-K1 CHOP-promoter luciferase, tunicamycin-induced, 15-18 h | inhibition, % at 10 µM | 220,000 tested, 3.8% active;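 active = compounds that reduced the stress-induced luciferase reporter signal by more than about 70% of percent inhibition, limit read from the data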;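 note: 0% = tunicamycin plus vehicle and 100% = wells without tunicamycin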
XBP1 UPR activ – activators of adaptive arm of unfolded protein response (XBP1) | CHO-XBP1 luciferase reporter, IRE1-XBP1 UPR activation, luminescence; percent of tunicamycin response, DMSO as zero | activation, % at 20 µM | 330,000 tested, 0.33% active;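 active = versus positive control, 20 µM dose yields 30% or more activation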;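 note: 100% = tunicamycin at 10 µg/mL and 0% = DMSO only wells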
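Assay system: CHO-XBP1 luciferase reporter cells; Schedule: 6 h treatment, 37 °C; Detection: glow luminescence from Steady-Glo reagent; Benchmarks: high control tunicamycin 10 µg/mL final, low control DMSO vehicle only.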
UPR CHOP act – apoptotic UPR (CHOP) activation; AID 449763; 330,000 tested, 0.34% active; CHO-CHOP luciferase reporter, luminescence; percent of tunicamycin response over DMSO baseline; activation, % at 10 µM;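 active = at 10 µM dose, activation of 40% or more, normalized to positive control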;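 note: 100% = tunicamycin at 10 µg/mL and 0% = DMSO alone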
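System: CHO CHOP reporter cells. Amount: 500 cells per well. Buffer or medium: F12 medium, 10% FBS. Compound dosing: one dose, 10 µM in 0.5% DMSO. Incubation: 6 h compound exposure at 37 °C after overnight seeding. Technique: Steady-Glo luciferase luminescence. Benchmarks: tunicamycin and DMSO controls.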
Jurkat NFkB inh – lowers PMA/ionomycin-induced NF-kB signal in Jurkat cells. inhibition, % at 4 µM. 330,000 tested, 0.53% active. PMA/ionomycin-induced NF-kB luciferase reporter, luminescence; in the data active = inhibition above about 50%
697 NFkB inh – inhibitors of the PMA/ionomycin-induced NF-kB reporter in 697 B cells; 697 B-cell NF-kB luciferase reporter, 16 h; inhibition, % at 4 µM; 330,000 tested, 0.33% active; in the data active = inhibition above about 35%
An asterisk follows results filed as active.

Screening CCc1ccc(CNC(=O)C2CCN(S(=O)(=O)N3CCCC3)CC2)cc1 returned XBP1 UPR activ -4, UPR CHOP act 3, Jurkat NFkB inh 8 and 697 NFkB inh 7.
Screening Cc1oc(-c2ccc(Cl)cc2)nc1CN1CCC(C(=O)N2CCc3ccccc3C2)CC1 returned CHOP inhibitor 91*, XBP1 UPR activ 6, UPR CHOP act 0, Jurkat NFkB inh 16 and 697 NFkB inh -17.
NNc1nc2c(-c3ccc(F)cc3)nnn2c2ccccc12 was read as CHOP inhibitor 10, XBP1 UPR activ 2, UPR CHOP act 3, Jurkat NFkB inh -137 and 697 NFkB inh -170.
`O=C(CN(C(=O)CCC(=O)Nc1nccs1)c1ccc(F)cc1)NCc1ccc(F)cc1` gave XBP1 UPR activ 1, UPR CHOP act -1, Jurkat NFkB inh -21 and 697 NFkB inh 10.
CCOP(=O)(c1ccccc1)c1nc(-c2ccccc2C)oc1N1CCCCC1 (configuration not stated) was read as CHOP inhibitor 91*, XBP1 UPR activ -2, UPR CHOP act -1, Jurkat NFkB inh -18 and 697 NFkB inh -2.
For CCc1sc(-c2c(C#N)c(N)nc3c2CCCCCC3)cc1[N+](=O)[O-] the results were CHOP inhibitor 76*, XBP1 UPR activ 1, UPR CHOP act 1, Jurkat NFkB inh -5 and 697 NFkB inh 9.
Screening O=C(c1cccc(F)c1)N1CCN(c2cc(N3CCCCC3)c(F)cc2[N+](=O)[O-])CC1 returned CHOP inhibitor 73*, XBP1 UPR activ -2, UPR CHOP act 1, Jurkat NFkB inh 12 and 697 NFkB inh 0.
O=c1cc(-c2ccccc2)nc(SCc2ccccc2F)[nH]1 was read as CHOP inhibitor -2, XBP1 UPR activ -3, UPR CHOP act -1, Jurkat NFkB inh 0 and 697 NFkB inh 14.
Screening O=C(Nc1ccc(Cl)cc1)Nc1nnc(-c2ccncc2)s1 returned CHOP inhibitor 87*.
`Cc1cc(C(=O)OC(C(=O)Nc2cccc(C(F)(F)F)c2)c2ccccc2)c(C)o1` (configuration not stated) gave CHOP inhibitor 83*, XBP1 UPR activ -2, UPR CHOP act 1, Jurkat NFkB inh -4 and 697 NFkB inh -22.
O=C(CCCCCn1c(=S)[nH]c2cc3c(cc2c1=O)OCO3)N1CCN(C2CCCCC2)CC1 was read as CHOP inhibitor 83*, XBP1 UPR activ 3, UPR CHOP act -1, Jurkat NFkB inh -7 and 697 NFkB inh -29.
For CCCCN(Cc1ccco1)C(=O)c1cc2c(=O)[nH]c3ccc(C)cc3c2s1 the results were CHOP inhibitor 73*, XBP1 UPR activ 4, UPR CHOP act -2, Jurkat NFkB inh -1 and 697 NFkB inh -3.
Screening O=C(c1ccccc1Nc1ccc(SC(F)F)cc1)N1CCCCCC1 returned CHOP inhibitor 86*, XBP1 UPR activ -1, UPR CHOP act -1, Jurkat NFkB inh 3 and 697 NFkB inh 3.
COc1cccc2cc(C(=O)CS(=O)(=O)c3ccc(Cl)cc3)c(=O)oc12 was read as XBP1 UPR activ -3, UPR CHOP act 2, Jurkat NFkB inh 3 and 697 NFkB inh 16.
For CCN(CCCNC(=O)CCc1nc(-c2ccc(C)cc2)no1)c1cccc(C)c1 the results were CHOP inhibitor 71*, XBP1 UPR activ -1, UPR CHOP act -1, Jurkat NFkB inh 3 and 697 NFkB inh -7.
Screening CC1Oc2ccccc2N(Cc2ccccc2Cl)C1=O (configuration not stated) returned CHOP inhibitor 89*, XBP1 UPR activ 2, UPR CHOP act 4, Jurkat NFkB inh 11 and 697 NFkB inh 7.
For O=C(NCc1cc(C(F)(F)F)ccc1Cl)c1cccc2c1C(=O)c1ccc(-c3ccc(OC(F)(F)F)cc3)cc1S2(=O)=O the results were XBP1 UPR activ 162*, UPR CHOP act 91*, Jurkat NFkB inh 13 and 697 NFkB inh 19.
CCCCCCCCCCCCCCC[C@H](O)[C@H](N)CO was read as CHOP inhibitor -18.
O=C(O)c1cccc(N/N=C/c2ccc(OC(F)(F)F)cc2)c1 was read as XBP1 UPR activ -10, UPR CHOP act -8, Jurkat NFkB inh 9 and 697 NFkB inh -216.
Screening COc1cc(-c2nc3ccc4ccccc4c3c3c2CCC3)ccc1O returned CHOP inhibitor 86*, XBP1 UPR activ 1, UPR CHOP act 3, Jurkat NFkB inh -21 and 697 NFkB inh -11.
Screening Cn1c(SCC(=O)Nc2nncs2)nnc1C1CC1 returned XBP1 UPR activ -2, UPR CHOP act 2, Jurkat NFkB inh -1 and 697 NFkB inh -4.
`Cc1cc(NS(=O)(=O)c2ccc(NC(=O)c3ccccc3C)cc2)no1` gave XBP1 UPR activ -1, UPR CHOP act 0, Jurkat NFkB inh 2 and 697 NFkB inh 10.
For CC(=O)n1cc(N(C(=O)CCl)c2ccc(Cl)cc2)c2ccccc21 the results were CHOP inhibitor 107*, XBP1 UPR activ -8, UPR CHOP act -8, Jurkat NFkB inh 12 and 697 NFkB inh -17.
`CC(C)On1c(SC(C)C)nc2ccccc2c1=O` gave CHOP inhibitor 73*, XBP1 UPR activ 1, UPR CHOP act 0, Jurkat NFkB inh 3 and 697 NFkB inh 6.
`O=C(CCCN1C(=O)c2ccccc2C1=O)Nc1c(C(=O)C2CC2)oc2ccccc12` gave CHOP inhibitor 10, XBP1 UPR activ 3, UPR CHOP act -1, Jurkat NFkB inh 5 and 697 NFkB inh 3.
`Cc1ccc(S(=O)(=O)NCCC(=O)Nc2cc(S(=O)(=O)N(C)C)ccc2C)cc1C` gave XBP1 UPR activ -3, UPR CHOP act 0, Jurkat NFkB inh -31 and 697 NFkB inh -7.
Screening COc1ccc(OCC(=O)Nc2c(C(=O)N3CCC(N4CCCCC4)CC3)oc3ccccc23)cc1 returned XBP1 UPR activ -4, UPR CHOP act 0, Jurkat NFkB inh -18 and 697 NFkB inh -22.
For COc1ccc(OC)c(CNC(=O)CCS(=O)(=O)c2ccc3c(c2)oc(=O)n3C)c1 the results were XBP1 UPR activ -7, UPR CHOP act 0, Jurkat NFkB inh 0 and 697 NFkB inh 19.
For CC1CN=C(N(C(=S)Nc2ccccc2)c2cccc(C(F)(F)F)c2)S1 (configuration not stated) the results were CHOP inhibitor 2, XBP1 UPR activ -2, UPR CHOP act 0, Jurkat NFkB inh -13 and 697 NFkB inh -42.
O=C(CSc1nnnn1-c1ccccc1)NCC1(N2CCOCC2)CCCCC1 was read as XBP1 UPR activ -2, UPR CHOP act 0, Jurkat NFkB inh 1 and 697 NFkB inh 4.
For CCOC(=O)c1c(CSC(=N)N)n(-c2ccc(Br)cc2)c2cc(Br)c(OC(C)=O)cc12 the results were CHOP inhibitor 110*.

Compound activity as filed in PubChem.
